The results in this text go back to publication PMC4292800 (Bioorganic & medicinal chemistry, 2014).

Data set [1] can be described thus: Oxidation kinetics of 1 into 2 by HPLC. Type of data set: physicochemical. Put shortly:
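In PBS, alone or with 10 mM H2O2 (a tenfold excess), the test compound's conversion to its oxidised product was followed by reverse-phase HPLC on a C-18 column (Synergi Hydro-RP, 4 μm, 80 Å, 150 × 4.6 mm), and a conversion rate was derived. N-acetylcysteine was then added in limiting amount to mimic cellular thiol addition; the adduct was confirmed by FTMS.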

The subject of data set [2] is primary CD34+ normal human blood stem cells. As to the kind of experiment: MTT cytotoxicity selectivity, normal blood stem cells versus AML cells. It is filed as cell-based. The settings on record: CD34+ normal human blood stem cells vs MA9.3RAS. The procedure, abridged: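 Both cell types get the same MTT assay. AML cells are cultured in IMDM with 20% bovine calf serum; UCB cells in the same medium plus SCF, IL-3, IL-6, Flt-3L and TPO. Cells are seeded at 4 × 10^4/well, held overnight at 37°C, then exposed 48 h to freshly dissolved test compound. Medium is replaced with MTT for 4 h, then DMSO, OD 575 nm. IC50 comes from a four-parameter sigmoid fit (triplicates, repeated twice), and the ratio is normal IC50 over AML IC50.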

The nature of data set [3]: Oxidation of 14 to 14-ox/14-red by HPLC. It is filed as physicochemical. Put shortly:
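Oxidation of the test compound to its bicyclic oxidised/reduced products was followed by reverse-phase C-18 HPLC. Under normal atmosphere the reaction was fitted as pseudo-zero-order to give t1/2. Activation used one molar equivalent of hydrogen peroxide, and rate enhancement was estimated from a lower-limit t1/2 against the atmosphere-only reaction.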

Consider `CN(CC(=O)Nc1cc(O)ccc1O)c1ccccc1` [Compound 1, N-(2,5-dihydroxyphenyl)-2-(methyl(phenyl)amino) acetamide], for which the “rate of conversion of 1 to 2” value is 0.011 ± 0.002 min^− in data set [1] (PBS, absence of exogenous oxidant) and 0.6 ± 0.1 min^− in data set [1] (presence of 10 mM H2O2, a tenfold excess). Also, in data set [1] (PBS, no exogenous oxidant, in one hour), the “conversion of 1 to 2” value is given as “approximately 50%”. Besides, the “rate of conversion of 1 into 2” value in data set [1] (with hydrogen peroxide (Figure 2D legend)) stood at 0.6 min⁻¹.
As to `O=C(COc1ccccc1)Nc1cc(O)ccc1O` [Compound 10, N-(2,5-dihydroxyphenyl)-2-phenoxyacetamide], in data set [2], the “selectivity factor (ratio of IC50 of normal cells over IC50 of AML cells)” value is “limited selectivity”.
Turning to `O=C(CSc1ccccc1)Nc1cc(O)ccc1O` [Compound 11, N-(2,5-dihydroxyphenyl)-2-(phenylthio)acetamide], the “selectivity factor (ratio of IC50 of normal cells over IC50 of AML cells)” value in data set [2] is listed as “limited selectivity”.
On to `O=C(CNC1CCCCC1)Nc1cc(O)ccc1O` [Compound 14, 2-(cyclohexylamino)-N-(2,5-dihydroxyphenyl)acetamide], for which the “time for conversion of all 14” value in data set [3] (hydrogen peroxide (Figure 3C legend)) is recorded as “less than 0.1 hrs”. The “activation by hydrogen peroxide” value in data set [3] (rate enhancement with hydrogen peroxide vs atmosphere) is “more than 150 fold”. The “conversion of 14 to its oxidation product” value in data set [3] (under argon atmosphere, two hours) was 4±3%.
